Bioassay records (PubChem)
Yeast superoxide: reduction of superoxide in aged yeast, primary screen, HTS; 330,000 tested, 0.18% active; superoxide response (% of plate mean), % at 10 µM; AID 2690, 2010; S. cerevisiae aged cells, superoxide DHE fluorescence; stronger effect = lower value;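 active = superoxide response under a set limit, about three screen SD below normal, cut at about 65% in these data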;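 note: yeast aged for seven days with compound at 30 °C before DHE staining; 100% = average MFI of all compound-treated wells on the plate with controls excluded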
VIM-2 inh: VIM-2 metallo-beta-lactamase inhibitors, primary screen, biochemical, epi-absorbance readout, Pseudomonas aeruginosa enzyme; inhibition, % at 5.6 µM; purified VIM-2, nitrocefin hydrolysis, epi-absorbance fluorescence; 290,000 tested, 0.89% active; AID 1527, 2009;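 active = inhibition above the mean of all tested compounds plus 3 SD, cutoff set per screening run, cut at about 7.5% in these data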;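 note: red hydrolysis product quenches plate fluorescence so inhibitors raise well fluorescence; 0% = enzyme with DMSO and 100% = DMSO without enzyme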
PvdQ inh: P. aeruginosa PvdQ acylase inhibitors, primary screen, biochemical, fluorescence, plate reader and imaging, single point; PvdQ acylase [Pseudomonas aeruginosa LESB58]; purified PvdQ acylase; inhibition, % at 10 µM; 340,000 tested, 0.063% active; AID 488965, 2010; in the data active = inhibition above about 30%, passing the limit was not always enough;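 note: 0% = vehicle neutral wells and 100% = reference inhibitor wells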
PHOSPHO1 inh: PubChem AID 1565 | recombinant PHOSPHO1, absorbance phosphatase assay | Phosphoethanolamine/phosphocholine phosphatase (Homo sapiens), Q8TCT1 | 290,000 tested, 1.1% active | inhibition, % at 13.3 µM; in the data active = inhibition above about 60%
Target sequence (Q8TCT1 whole entry, looked up): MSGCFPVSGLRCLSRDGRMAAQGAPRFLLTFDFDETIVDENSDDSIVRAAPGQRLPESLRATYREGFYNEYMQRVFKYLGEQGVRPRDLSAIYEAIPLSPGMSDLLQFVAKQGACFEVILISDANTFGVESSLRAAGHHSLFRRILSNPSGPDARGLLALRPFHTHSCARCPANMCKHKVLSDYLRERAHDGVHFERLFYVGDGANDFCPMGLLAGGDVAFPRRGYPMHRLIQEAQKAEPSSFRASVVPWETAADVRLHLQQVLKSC
IMP-1 inhibitor: IMP-1 metallo-beta-lactamase inhibitors, primary screen, biochemical, epi-absorbance readout, Pseudomonas aeruginosa enzyme. purified IMP-1, nitrocefin hydrolysis, epi-absorbance fluorescence. inhibition, % at 5.6 µM. 290,000 tested, 0.45% active. AID 1556, 2009;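 active = inhibition above the mean plus 3 SD of all compounds in the same screening run, cut at about 4.5% in these data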;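 note: 0% = IMP-1 with DMSO and 100% = DMSO wells lacking enzyme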
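System: Purified recombinant IMP-1 metallo-beta-lactamase enzyme | Measured by: Fluorescence quenching readout, ex 480/em 530 nm | Replication: Singlicate | Incubation: 15 min preincubation plus 25 min reaction at 25 °C | Evaluation: Percent inhibition from optical density relative to buffer-blank wells | Benchmarks: DMSO with and without IMP-1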
* = called active by the depositor; . = no result shown. Hits are enriched below; roughly 2.2% of the tested compounds scored in any of these assays.

SMILES	Yeast superoxide	VIM-2 inh	PvdQ inh	PHOSPHO1 inh	IMP-1 inhibitor
Nc1nc(=O)n(C2CC(O)C(CO)O2)cc1F (stereo not drawn)	.	.	-16	.	.
COc1ccc(N2CSC3=C(C#N)C(c4cccc(OC)c4OC)CC(=O)N3C2)cc1 (stereo not drawn)	103	1	-3	83*	-2
Cc1ccc(Nc2nc3ccccc3s2)c(C)c1	106	-3	-3	21	-2
Cc1ccc(NC2=NC3(CCCC3)N=C(N)N2)c(C)c1	62*	-2	-14	34	-2
CCn1c(C)[n+](CCOCC[n+]2c(C)n(CC)c3cc(Cl)c(Cl)cc32)c2cc(Cl)c(Cl)cc21	84	0	-9	83*	2
CCOC(=O)CN1C(=O)/C(=C/c2ccccc2Br)Oc2ccccc21	107	-2	-1	-15	-2
O=C(O)c1cc(Cl)c2c(c1)[C@@H]1C=CC[C@@H]1[C@H](c1ccc(S(=O)(=O)N3CCOCC3)cc1)N2	87	1	-8	0	11*
Cc1ccc(S(=O)(=O)N(C)CC(=O)N2CCCCCC2)cc1	77	-3	-17	.	-3
CCOc1ccc2[nH]c(=O)c(CN(CCCN3CCOCC3)C(=O)Nc3ccc(F)cc3)cc2c1	.	.	-9	.	.
CCCN(CCC)c1ccc(/C=N/NC(=O)CN2CCOCC2)cc1	110	-6	-5	4	-3
NC(=O)c1c(NC(=O)CSc2nnc(-c3ccco3)n2-c2ccccc2)sc2c1CCC2	99	0	7	82*	-3
CC(=O)c1ccc(NC(=O)C(C)Sc2nnc(C3CCCCC3)o2)cc1 (stereo not drawn)	112	-6	.	27	-3
O=C(CSc1nnc(-c2ccc(F)cc2)o1)c1ccc2c(c1)OCCO2	93	-4	7	-3	-1
CCOC(=O)c1c(C)[nH]c(C)c1C(=O)COC(=O)CNC(=O)c1ccc(OCC)cc1	108	-2	2	-24	4.7*
CCN1CCN(c2nc(C)nc3c2sc(=S)n3C)CC1	.	5	-4	60*	-4
C=CCn1c(C)cc(-c2csc(NC)n2)c1C	.	-2	-12	-95	-3
O=C(CSc1ccc2nnc(-c3cccnc3)n2n1)NCc1ccco1	86	-2	-10	5	-5
O=C(c1ccc(Cn2cc([N+](=O)[O-])cn2)o1)N1CCCCCC1	97	-2	-7	14	-3
NC(=S)Nc1ccc(Oc2ccc(NC(N)=S)cc2)cc1	100	-2	9	-26	15*
CC1=C(C#N)c2nc(N)c(C#N)c(C)c2/C1=C\c1ccc(OCC(=O)O)c(Cl)c1	81	1	1	71*	-1
C=C1/C=C(\C)[C@](C)(O)C[C@H](O)CC(=O)[C@H](O)[C@@H](O)[C@H](C)C[C@H](C)OC(=O)/C(C)=C/CC/C=C/[C@@H]2O[C@H]2C[C@H](C)C1	87	.	.	.	.
O=C(COC(=O)[C@@H]1CCCN1C(=O)c1cccs1)Nc1cccc(Cl)c1	116	.	-10	.	.
Cc1cc(Nc2ccc3c(c2)OCCO3)n2nc(C)nc2n1	98	14*	4	-11	-3
Cn1c(SCC(=O)c2ccc(O)c(O)c2)nnc1-c1cccs1	102	0	-6	62*	0
CCNC(=S)NNC(=O)c1csc2ccccc12	85	-2	-4	-130	-2
SMILES	Yeast superoxide	VIM-2 inh	PvdQ inh	PHOSPHO1 inh	IMP-1 inhibitor
Cc1sc2nc(COC(=O)CNC(=O)c3ccc(C(C)(C)C)cc3)[nH]c(=O)c2c1C	101	-4	-4	-12	8.6*
CCOC(=O)CSc1nc(N)c(C#N)c(-c2ccc(OCC)cc2)c1C#N	116	-3	-2	22	-4
N#CC1=C(N)SC(N)=C(C#N)C1c1c(Cl)cccc1Cl	102	-3	-12	82*	-3
CC1(C)Cc2c(sc3[nH]c(=S)n(Cc4ccccc4)c(=O)c23)CO1	113	-6	-8	76*	-4
C=CCn1c(SCC(=O)c2cc(C)n(Cc3cccs3)c2C)nnc1-c1ccncc1	86	1	-10	-57	-1
Cc1cc(C)c(C)c(C(=O)CSc2nnc(-c3ccc4[nH]c(C)c(C)c4c3)o2)c1C	100	-4	-8	61*	0
COc1cccc(CNC(=O)CN2C(=O)CSc3ccc(S(=O)(=O)N4CCCC4)cc32)c1	97	-2	-3	-10	-2
O=C(CN1C(=O)S/C(=C/c2cccn2-c2ccc(O)cc2)C1=O)N1CCCC1	103	9.0*	-1	30	-1
O=C(O)c1cccc(-n2cccc2/C=C2/SC(=O)N(CC(=O)N3CCCC3)C2=O)c1	98	3	-6	4	-1
O=[N+]([O-])c1ccc(C2=NN(c3ccccc3)C(c3ccco3)C2)cc1 (stereo not drawn)	.	3	-9	22	6.6*
N#Cc1c(NC(=O)CSc2nnc(-c3ccco3)n2-c2ccccc2)sc2c1CCC2	97	-3	-11	3	-2
COc1cc(C(=S)N2CCCC2)cc(OC)c1O	99	0	1	76*	-4
Cc1ccc(N2CC(C(=O)NCc3n[nH]c(=O)c4ccccc34)CC2=O)cc1 (stereo not drawn)	107	.	-6	.	.
Cc1nc(C(C)NC(=O)c2ccc(OC3CCN(Cc4ccccn4)CC3)cc2)c(C)s1 (stereo not drawn)	89	-2	-22	81*	-4
CC1CCCN(CCCNC(=O)C2CC(=O)N(c3ccc(F)c(Cl)c3)C2)C1 (stereo not drawn)	110	2	3	56	5.8*
CCOC(=O)C1(CCOc2ccccc2)CCN(Cc2cccc3nonc23)CC1	82	-6	8	60*	-2
CCCCc1ccc(NC(=O)CSc2nc(=O)n(CCCN3CCOCC3)c3c2CCC3)cc1	103	.	-11	.	.
CC(C)CNC(=S)NNC(=O)c1ccc(OC(F)F)cc1	106	-4	1	94*	-3
O=S(=O)(NCc1ccccc1)c1ccc(NC(=S)NCc2ccco2)cc1	106	-2	-3	-47	-7
c1ccc(OCc2nnc3sc(C4COc5ccccc5O4)nn23)cc1 (stereo not drawn)	104	-2	-14	80*	-3
Cc1ccnc(NC(=O)C(C)n2cc([N+](=O)[O-])cn2)c1 (stereo not drawn)	115	-1	-2	-4	-1
O=C(NCCNCCO)c1c(O)c2cccc3c2n(c1=O)CCC3	89	10.0*	-3	-30	-2
CCOc1cc(C(=S)N2CCCC2)ccc1OC	101	1	-18	18	-3
COc1ccc2[nH]cc(CCNC(=O)Nc3ccccc3)c2c1	104	0	3	.	-2
COc1cccc2c1NC(C(=O)O)C1CC=CC21 (stereo not drawn)	107	9.5*	-17	3	2
C=CCn1c(C)cc(-c2csc(N)n2)c1C	105	-1	-20	98*	-7
COCCCNC(=O)c1cccn2c(=O)c3cc4ccccc4cc3nc12	135	6	-7	95*	-2
COc1cc(C(=O)O)ccc1OCc1ccncc1	99	-1	-9	9	-2
COc1ccc(NC(=S)Nc2ccccc2OC)c(OC)c1	94	0	-2	-13	-1
